Source: PubChem (Johns Hopkins Ion Channel Center)
Compounds with a hit are over-represented: about 3.5% of the library has one in this group of screens.
MrgX1 antagonist: human MrgX1 receptor antagonism, primary screen; Q96LB2; MRGX1-HEK293 calcium flux, Fluo-4, BAM8-22 antagonism; hits give low values; B-score at 10 µM; hit rate 1.3% among 310,000; AID 588676;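 active = calcium-response B-score plate-corrected more than 3 library SD below zero, starting fluorescence within 5 deviations, no agonist response on first addition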;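 also: peak minus trough fluorescence over baseline after final BAM8-22 challenge near maximal dose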
Target sequence (Q96LB2 whole entry, looked up): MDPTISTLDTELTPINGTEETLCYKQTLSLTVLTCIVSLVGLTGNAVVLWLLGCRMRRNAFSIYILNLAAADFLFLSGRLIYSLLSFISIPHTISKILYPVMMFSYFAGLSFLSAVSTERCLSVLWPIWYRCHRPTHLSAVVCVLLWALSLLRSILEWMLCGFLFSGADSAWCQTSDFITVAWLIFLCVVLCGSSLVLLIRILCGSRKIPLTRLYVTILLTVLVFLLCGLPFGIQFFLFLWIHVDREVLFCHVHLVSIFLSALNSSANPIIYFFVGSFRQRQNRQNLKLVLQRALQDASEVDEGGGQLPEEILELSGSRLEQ
MrgX1 PAM: allosterically activates human MrgX1 receptor signaling | Q96LB2 | MrgX1-HEK293, Fluo-4 calcium flux, FDSS; hits give high values | B-score at 10 µM | hit rate 0.63% among 310,000 | AID 588675;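 active = plate-corrected calcium response at least 3 library SD above typical, normal starting fluorescence, not activating the receptor alone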;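 also: compound read alongside a low EC10 to EC30 dose of BAM8-22 agonist; peak minus trough fluorescence over baseline measured at the second addition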
RGS4 pot: RGS4 potentiation or activation | hit rate 0.92% among 310,000 | AID 463111 | B-score at 10 µM | HEK293 M3R/inducible RGS4, carbachol calcium flux Fluo4; hits give low values;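 active = B-score of the integrated calcium signal more than 4 SD below the library mean, with starting fluorescence not abnormally high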;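 also: negative B-score means reduced calcium response which marks RGS4 activation or potentiation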
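System: HEK293 FlpIn-TREx cells, stable M3R, doxycycline-inducible RGS4. Timing: overnight RGS4 induction, 30 min dye load 37 °C, 20 min compound RT. Also added: carbachol, ECmax concentration. Measured by: Fluo4 fluorescence kinetic imaging of calcium. Evaluation: integrated calcium ratio converted to B score.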
MrgX1 agonist: agonists of human MrgX1 receptor; Q96LB2; MrgX1-HEK293 cells, Fluo-4 calcium fluorescence, agonist mode; hits give high values; hit rate 0.44% among 310,000; AID 588627; B-score at 10 µM;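 active = calcium response B-score plate-corrected fluorescence ratio at least 3 library SD, with starting fluorescence B-score inside 5 SD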
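times = overnight plating, then 30 min 37 °C plus 30 min room-temperature dye loading | assay system = stable human MrgX1 HEK293 cell line | input = fifteen thousand cells per well | signal = kinetic calcium dye fluorescence, Fluo-4 NW | dosing = compound delivered in addition one of three | read-out = B-scored fluorescence response ratio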
RGS4 inh: inhibitors of human RGS4. HEK293 M3R/RGS4 inducible, Fluo-4 calcium flux; hits give high values; triggered by carbachol at its EC20. B-score at 10 µM. hit rate 0.45% among 310,000;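 active = B-score, a plate-corrected calcium signal, over three deviations above library mean, with baseline fluorescence within five deviations of library mean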;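 also: RGS4 expression induced by doxycycline in cells with stable M3 receptor; B-score is computed from the integrated fluorescence ratio over baseline after carbachol; higher B-score means a larger calcium signal and so more RGS4 inhibition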
Target sequence (P49798 whole entry, looked up): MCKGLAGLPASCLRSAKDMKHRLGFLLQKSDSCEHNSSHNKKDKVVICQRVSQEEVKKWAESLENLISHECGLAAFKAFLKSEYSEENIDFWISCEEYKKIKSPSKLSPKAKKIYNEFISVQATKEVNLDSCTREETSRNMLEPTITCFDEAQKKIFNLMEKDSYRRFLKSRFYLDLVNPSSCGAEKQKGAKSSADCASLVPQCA
RGS4 act valid: confirmation of RGS4 activators. shares compounds with RGS4 pot. HEK293 M3R/RGS4 inducible, carbachol calcium flux Fluo4. inhibition, % at 10 µM. hit rate 89% among 1,100. AID 602282;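 active = inhibition above 3 SD of the buffer control wells, cut at about 41% in these data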;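 also: signal is the integrated peak-minus-minimum Fluo4 fluorescence over baseline ratio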
RGS4 act ctr: RGS4 activator counter-screen hit in non-induced cells; hit rate 82% among 1,100; shares compounds with RGS4 pot; inhibition, % at 10 µM; HEK293 M3R non-induced RGS4, Fluo4 calcium flux; after carbachol challenge at its EC90; AID 602283;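 active = inhibition exceeding 3 SD of buffer-only control wells, cut at about 26% in these data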;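 also: percent drop in integrated peak-minus-baseline over baseline Fluo4 ratio after carbachol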
Starred values were filed as active, the others as inactive; i = inactive; / = not tested or not shown.

SMILES	MrgX1 antagonist	MrgX1 PAM	RGS4 pot	MrgX1 agonist	RGS4 inh	RGS4 act valid	RGS4 act ctr
COc1ccc(OC)c(NC(=O)c2cccnc2Sc2ccccc2)c1	i	i	i	i	i	/	/
CCCc1nc(SCC(=O)c2ccccc2)c2c(=O)n(C)c(=O)n(C)c2n1	i	i	-7.8*	i	i	94*	91*
CCCCn1c(-c2csc(C(C)C)c2)n[nH]c1=S	i	i	-9.7*	i	i	92*	60*
COc1ccc(NC(=O)C2(c3ccccc3)CCCC2)cc1	i	i	i	i	i	/	/
COc1ccc(NC(=O)CSc2nccn2Cc2ccco2)cc1OC	i	i	i	i	i	/	/
O=C(OCC(=O)N1CCc2ccccc21)c1c2c(nc3ccccc13)CCCCC2	i	i	-9.4*	i	i	83*	44*
Cc1nc(CN2CCN(Cc3nc(C(c4ccccc4)c4ccccc4)no3)CC2)cs1	i	i	-13*	i	i	92*	79*
Cc1cc2c3c([nH]c2cc1S(=O)(=O)NCc1ccc(CN2CCCCCC2)o1)CCCC3=O	i	i	-8.6*	i	i	75*	46*
Cc1ncc(CO)c2c1Oc1nc(-c3ccccc3)nc(SCC(=O)N3CCCCC3)c1C2	i	i	-7.8*	i	i	76*	40*
O=C(NC(=S)Nc1ccccc1N1CCOCC1)c1ccccc1F	i	i	i	i	i	/	/
O=C(COC(=O)C1CCN(c2ccc(C(F)(F)F)cn2)CC1)c1ccc(Cl)cc1	i	i	-7.8*	i	i	76*	31*
Cc1cc(/C=N/n2cnnc2)c(C)n1-c1ccc(Cl)cc1	i	i	i	i	i	/	/
Cc1cccc(OCc2nc(C#N)c(N3CC(C)CC(C)C3)o2)c1 (stereo not given)	i	i	-9.1*	i	i	94*	70*
CCOC(=O)N1CCC(N2CCCC(CO)(Cc3cccc(Cl)c3)C2)CC1 (stereo not given)	i	i	i	i	i	/	/
COc1cccc(C(=O)C2CCCN(Cc3cccc(-n4nc(C)cc4C)c3)C2)c1 (stereo not given)	i	i	-9.8*	i	i	93*	75*
O=C(Nc1ccccc1C(=O)O)c1cc(S(=O)(=O)N2CCCCCC2)ccc1Cl	i	i	-8.4*	i	i	0	0
C=CCNC(=O)c1ccc(C(=O)c2ccccc2)cc1	i	i	i	i	i	/	/
CCCC[n+]1c(-c2ccc(Cl)cc2Cl)csc1Nc1ccccc1	i	i	i	i	i	/	/
N#Cc1ccc(COC(=O)c2ccc3c(c2)OCO3)cc1	i	i	i	i	i	/	/
c1ccc(COc2ccc(OCCCN3CCCCC3)cc2)cc1	i	i	-7.7*	i	i	90*	63*
CC(=O)Nc1cccc(NC(=O)C(=O)NCC(c2ccco2)N2CCc3ccccc3C2)c1 (stereo not given)	i	i	i	i	i	/	/
CCOC(=O)c1c(C(C)(C)C)oc2ccc(OCC#N)cc12	i	i	-8.8*	i	i	92*	92*
CCCn1c(/N=C/c2ccccc2O)nc2ccccc21	i	i	i	i	i	/	/
Cc1cccc(OCC(=O)N2CCN(c3nnc(-c4ccccc4)c4ccccc34)CC2)c1	i	i	-8*	i	i	78*	30*
Cc1cc(C)cc(NC(=O)c2ccc(Cn3nc(C)c(Cl)c3C)o2)c1	i	i	-12*	i	i	70*	64*
SMILES	MrgX1 antagonist	MrgX1 PAM	RGS4 pot	MrgX1 agonist	RGS4 inh	RGS4 act valid	RGS4 act ctr
CCOC(=O)/C=c1\s/c(=C\c2ccc3cc(OC)ccc3c2)c(=O)n1CC(=O)NCc1ccc2c(c1)OCO2	i	i	i	i	i	/	/
OCC1(CCOc2ccccc2)CCN(CC2=Cc3cc(Cl)ccc3OC2)CC1	i	i	-8.7*	i	i	87*	56*
O=C(Nc1cccc(Cl)c1)c1ccc(=O)[nH]n1	i	i	i	i	i	/	/
Cc1cc2ncc(-c3cccs3)nc2cc1C	i	i	i	i	i	/	/
CCN1CC=C2C(C#N)=C(N)C(C#N)(C#N)[C@H](c3cccc(OC)c3OC)[C@H]2C1	i	i	i	i	i	/	/
Cc1nccn1CCc1n[nH]c(=S)n1Cc1ccccc1	i	i	-9.5*	i	i	86*	68*
COc1ccc(N2CCN(C(=O)CCNC(=O)Cn3ccc4ccccc4c3=O)CC2)cc1	i	i	i	i	i	/	/
CCCC1Oc2ccccc2C(=O)N(CC(=O)c2ccc3c(c2)OCCO3)C1=O (stereo not given)	i	i	-9*	i	i	58*	0
FC(F)(F)c1nc(-c2cccs2)ncc1-c1nnnn1-c1ccc(Cl)cc1	i	i	-8.9*	i	i	92*	58*
CCN(CC)CCNc1nc2nonc2nc1NCCN(CC)CC	i	i	i	i	i	/	/
COc1ccc(-c2nc3ccccn3c2NCc2ccc3c(c2)OCO3)cc1	i	i	-8.6*	i	i	60*	0
COc1ccc(CNC(=O)COC(=O)c2cccs2)cc1	i	i	i	i	i	/	/
COc1ccc(C(=O)Nc2cccc(-c3nnc(-c4ccco4)o3)c2)cc1	i	i	-9.6*	i	i	88*	48*
O=c1[nH]cc(S(=O)(=O)N2CCOCC2)c(=O)[nH]1	i	i	i	i	i	/	/
COc1ccc(C(=O)OCCN2C(=O)c3ccccc3C2=O)cc1	i	i	-8.7*	i	i	40*	84*
C/C(=N\NC(=O)c1ccncc1)c1cc2ccccc2o1	i	i	i	i	i	/	/
CCN1CCN(c2ncnc3scc(-c4ccc(C)c(C)c4)c23)CC1	i	i	-9.2*	i	i	92*	87*
